Measurements reported in ChEMBL document CHEMBL1142136, “Contribution of target gene mutations and efflux to decreased susceptibility of Salmonella enterica serovar typhimurium to fluoroquinolones and other antimicrobials” (2007).
≈ marks a conversion by molar mass, not a printed value.

How the values were obtained:
Format in all cases: functional, Salmonella enterica subsp. enterica serovar Typhimurium
Salmonella typhimurium [1] = assay: Antimicrobial activity against Salmonella enterica serovar Typhimurium CS9 acrAB::Kan with GyrA S83F, D87N, ParC S80I mutation
Procedure, shortened: (§1)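 MICs measured by broth microdilution on the Sensititre automated system and interpreted by CLSI broth microdilution standards. Ciprofloxacin was also tested by agar dilution, widening the range to 0.0075–128 μg/ml. Quality control strains were E. coli ATCC 25922 and 35218, E. faecalis ATCC 29212, S. aureus ATCC 29213 and P. aeruginosa ATCC 27853.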

Salmonella typhimurium [2] = assay: Antimicrobial activity against Salmonella enterica serovar Typhimurium S21 acrAB::Kan
Procedure, shortened: (§2)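 MICs by automated broth microdilution panels, interpreted to CLSI broth microdilution standards. Ciprofloxacin additionally tested by agar dilution across 0.0075 to 128 μg/ml. Quality control strains: E. coli ATCC 25922 and 35218, Enterococcus faecalis ATCC 29212, S. aureus ATCC 29213, P. aeruginosa ATCC 27853. Test strains are kanamycin-marked deletion mutants of ground-beef isolate S21.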

Salmonella typhimurium [3] = assay: Antimicrobial activity against Salmonella enterica serovar Typhimurium CHS14 gyrA+ with GyrA D87G mutation; procedure, shortened: as §1
Salmonella typhimurium [4] = assay: Antimicrobial activity against Salmonella enterica serovar Typhimurium CS1 with GyrA S83F, D87N, ParC S80I mutation; procedure, shortened: as §1
Salmonella typhimurium [5] = assay: Antimicrobial activity against Salmonella enterica serovar Typhimurium CHS38 acrAB::Kan with GyrA D87G mutation; procedure, shortened: as §1
Salmonella typhimurium [6] = assay: Antimicrobial activity against Salmonella enterica serovar Typhimurium S21; procedure, shortened: as §1
Salmonella typhimurium [7] = assay: Antimicrobial activity against Salmonella enterica serovar Typhimurium CHS38 tolC::Kan with GyrA D87G mutation; procedure, shortened: as §1
Salmonella typhimurium [8] = assay: Antimicrobial activity against Salmonella enterica serovar Typhimurium S21 tolC::Kan; procedure, shortened: as §2
Salmonella typhimurium [9] = assay: Antimicrobial activity against Salmonella enterica serovar Typhimurium S21-2 with GyrA S83F, ParC S80I mutation; procedure, shortened: as §1
Salmonella typhimurium [10] = assay: Antimicrobial activity against Salmonella enterica serovar Typhimurium CHS18 gyrA+ with GyrA S38F mutation; procedure, shortened: as §1
Salmonella typhimurium [11] = assay: Antimicrobial activity against Salmonella enterica serovar Typhimurium CHS18 with GyrA S38F mutation; procedure, shortened: as §1
Salmonella typhimurium [12] = assay: Antimicrobial activity against Salmonella enterica serovar Typhimurium CS3 acrAB::Kan with GyrA S83F, D87N, ParC S80I mutation; procedure, shortened: as §1
Salmonella typhimurium [13] = assay: Antimicrobial activity against Salmonella enterica serovar Typhimurium S21-1 GyrA S83F mutant; procedure, shortened: as §1
Salmonella typhimurium [14] = assay: Antimicrobial activity against Salmonella enterica serovar Typhimurium CHS38 with GyrA D87G mutation; procedure, shortened: as §1
Salmonella typhimurium [15] = assay: Antimicrobial activity against Salmonella enterica serovar Typhimurium CS9 gyrA+ with GyrA S83F, D87N, ParC S80I mutation; procedure, shortened: as §1
Salmonella typhimurium [16] = assay: Antimicrobial activity against Salmonella enterica serovar Typhimurium S21-1 gyrA+; procedure, shortened: as §1
Salmonella typhimurium [17] = assay: Antimicrobial activity against Salmonella enterica serovar Typhimurium CS1 acrAB::Kan with GyrA S83F, D87N, ParC S80I mutation; procedure, shortened: as §1
Salmonella typhimurium [18] = assay: Antimicrobial activity against Salmonella enterica serovar Typhimurium S21-3 gyrA+ with ParC S80I mutation; procedure, shortened: as §1
Salmonella typhimurium [19] = assay: Antimicrobial activity against Salmonella enterica serovar Typhimurium S21-4 with GyrA S83F, ParC S80I mutation; procedure, shortened: as §1
Salmonella typhimurium [20] = assay: Antimicrobial activity against Salmonella enterica serovar Typhimurium CS3 tolC::Kan with GyrA S83F, D87N, parC S80I mutation; procedure, shortened: as §1
Salmonella typhimurium [21] = assay: Antimicrobial activity against Salmonella enterica serovar Typhimurium CHS38 gyrA+ with GyrA D87G mutation; procedure, shortened: as §1
Salmonella typhimurium [22] = assay: Antimicrobial activity against Salmonella enterica serovar Typhimurium S21-4 gyrA+ with ParC S80I mutation; procedure, shortened: as §1
Salmonella typhimurium [23] = assay: Antimicrobial activity against Salmonella enterica serovar Typhimurium CHS18 tolC::Kan with GyrA S38F mutation; procedure, shortened: as §1
Salmonella typhimurium [24] = assay: Antimicrobial activity against Salmonella enterica serovar Typhimurium S21 gyrA+; procedure, shortened: as §1
Salmonella typhimurium [25] = assay: Antimicrobial activity against Salmonella enterica serovar Typhimurium S21-2 gyrA+ with ParC S80I mutation; procedure, shortened: as §1
Salmonella typhimurium [26] = assay: Antimicrobial activity against Salmonella enterica serovar Typhimurium S21-3 with GyrA S83F, ParC S80I mutation; procedure, shortened: as §1
Salmonella typhimurium [27] = assay: Antimicrobial activity against Salmonella enterica serovar Typhimurium CS9 with GyrA S83F, D87N, ParC S80I mutation; procedure, shortened: as §1
Salmonella typhimurium [28] = assay: Antimicrobial activity against Salmonella enterica serovar Typhimurium CHS14 tolC::Kan with GyrA D87G mutant; procedure, shortened: as §1
Salmonella typhimurium [29] = assay: Antimicrobial activity against Salmonella enterica serovar Typhimurium CHS14 with GyrA D87G mutation; procedure, shortened: as §1
Salmonella typhimurium [30] = assay: Antimicrobial activity against Salmonella enterica serovar Typhimurium CS3 with GyrA S83F, D87N, ParC S80I mutation; procedure, shortened: as §1
Salmonella typhimurium [31] = assay: Antimicrobial activity against Salmonella enterica serovar Typhimurium CHS18 acrAB::Kan with GyrA S38F mutation; procedure, shortened: as §1
Salmonella typhimurium [32] = assay: Antimicrobial activity against Salmonella enterica serovar Typhimurium CS1 gyrA+ with GyrA S83F, D87N, ParC S80I mutation; procedure, shortened: as §1
Salmonella typhimurium [33] = assay: Antimicrobial activity against Salmonella enterica serovar Typhimurium CS3 gyrA+ with GyrA S83F, D87N, ParC S80I mutation; procedure, shortened: as §1
Salmonella typhimurium [34] = assay: Antimicrobial activity against Salmonella enterica serovar Typhimurium CHS14 acrAB::Kan with GyrA D87G mutation; procedure, shortened: as §1
Salmonella typhimurium [35] = assay: Antimicrobial activity against Salmonella enterica serovar Typhimurium CS1 tolC::Kan with GyrA S83F, D87N, ParC S80I mutation; procedure, shortened: as §1
Salmonella typhimurium [36] = assay: Antimicrobial activity against Salmonella enterica serovar Typhimurium CS9 tolC::Kan with GyrA S83F, D87N, ParC S80I mutation; procedure, shortened: as §1
Salmonella typhimurium [37] = assay: Antimicrobial activity against Salmonella enterica serovar Typhimurium S21-4 tolC::Kan with GyrA S83F, ParC S80I mutation; procedure, shortened: as §1
Salmonella typhimurium [38] = assay: Antimicrobial activity against Salmonella enterica serovar Typhimurium S21-4 acrAB::Kan with GyrA S83F, ParC S80I mutation; procedure, shortened: as §1
Salmonella typhimurium [39] = assay: Antimicrobial activity against Salmonella enterica serovar Typhimurium S21-3 tolC::Kan with GyrA S83F, ParC S80I mutation; procedure, shortened: as §1
Salmonella typhimurium [40] = assay: Antimicrobial activity against Salmonella enterica serovar Typhimurium S21-2 tolC::Kan with GyrA S83F, ParC S80I mutation; procedure, shortened: as §1
Salmonella typhimurium [41] = assay: Antimicrobial activity against Salmonella enterica serovar Typhimurium S21-3 acrAB::Kan with GyrA S83F, ParC S80I mutation; procedure, shortened: as §1
Salmonella typhimurium [42] = assay: Antimicrobial activity against Salmonella enterica serovar Typhimurium S21-2 acrAB::Kan with GyrA S83F, ParC S80I mutation; procedure, shortened: as §1

CO/N=C(\C(=O)N[C@@H]1C(=O)N2C(C(=O)O)=C(CSC(=O)c3ccco3)CS[C@H]12)c1csc(N)n1 [CEFTIOFUR]
MIC (Salmonella typhimurium [1]): 0.5 µg/mL (≈ 0.955 µM) | MIC (Salmonella typhimurium [2]): < 0.12 µg/mL | MIC (Salmonella typhimurium [3]): 1 µg/mL (≈ 1.91 µM) | MIC (Salmonella typhimurium [4]): 1 µg/mL (≈ 1.91 µM) | MIC (Salmonella typhimurium [5]): 0.12 µg/mL (≈ 0.229 µM) | MIC (Salmonella typhimurium [6]): 0.5 µg/mL (≈ 0.955 µM) | MIC (Salmonella typhimurium [7]): 0.12 µg/mL (≈ 0.229 µM) | MIC (Salmonella typhimurium [8]): < 0.12 µg/mL | MIC (Salmonella typhimurium [9]): 4 µg/mL (≈ 7.64 µM) | MIC (Salmonella typhimurium [10]): 1 µg/mL (≈ 1.91 µM) | MIC (Salmonella typhimurium [11]): 1 µg/mL (≈ 1.91 µM) | MIC (Salmonella typhimurium [12]): 0.5 µg/mL (≈ 0.955 µM) | MIC (Salmonella typhimurium [13]): 0.5 µg/mL (≈ 0.955 µM) | MIC (Salmonella typhimurium [14]): 0.5 µg/mL (≈ 0.955 µM) | MIC (Salmonella typhimurium [15]): 1 µg/mL (≈ 1.91 µM) | MIC (Salmonella typhimurium [16]): 0.5 µg/mL (≈ 0.955 µM) | MIC (Salmonella typhimurium [17]): 0.5 µg/mL (≈ 0.955 µM) | MIC (Salmonella typhimurium [18]): 4 µg/mL (≈ 7.64 µM) | MIC (Salmonella typhimurium [19]): 4 µg/mL (≈ 7.64 µM) | MIC (Salmonella typhimurium [20]): 0.5 µg/mL (≈ 0.955 µM) | MIC (Salmonella typhimurium [21]): 0.5 µg/mL (≈ 0.955 µM) | MIC (Salmonella typhimurium [22]): 4 µg/mL (≈ 7.64 µM) | MIC (Salmonella typhimurium [23]): 0.12 µg/mL (≈ 0.229 µM) | MIC (Salmonella typhimurium [24]): 0.5 µg/mL (≈ 0.955 µM) | MIC (Salmonella typhimurium [25]): 4 µg/mL (≈ 7.64 µM) | MIC (Salmonella typhimurium [26]): 4 µg/mL (≈ 7.64 µM) | MIC (Salmonella typhimurium [27]): 1 µg/mL (≈ 1.91 µM) | MIC (Salmonella typhimurium [28]): < 0.12 µg/mL | MIC (Salmonella typhimurium [29]): 1 µg/mL (≈ 1.91 µM) | MIC (Salmonella typhimurium [30]): 1 µg/mL (≈ 1.91 µM) | MIC (Salmonella typhimurium [31]): 0.12 µg/mL (≈ 0.229 µM) | MIC (Salmonella typhimurium [32]): 1 µg/mL (≈ 1.91 µM) | MIC (Salmonella typhimurium [33]): 1 µg/mL (≈ 1.91 µM) | MIC (Salmonella typhimurium [34]): < 0.12 µg/mL | MIC (Salmonella typhimurium [35]): 0.5 µg/mL (≈ 0.955 µM) | MIC (Salmonella typhimurium [36]): 0.5 µg/mL (≈ 0.955 µM)

CC(=O)OCC1=C(C(=O)O)N2C(=O)[C@@H](NC(=O)Cc3cccs3)[C@H]2SC1 [CEPHALOTHIN]
MIC (Salmonella typhimurium [1]): 8 µg/mL (≈ 20.2 µM) | MIC (Salmonella typhimurium [2]): < 2 µg/mL | MIC (Salmonella typhimurium [3]): < 2 µg/mL | MIC (Salmonella typhimurium [4]): 16 µg/mL (≈ 40.4 µM) | MIC (Salmonella typhimurium [37]): 8 µg/mL (≈ 20.2 µM) | MIC (Salmonella typhimurium [5]): 8 µg/mL (≈ 20.2 µM) | MIC (Salmonella typhimurium [6]): < 2 µg/mL | MIC (Salmonella typhimurium [7]): 8 µg/mL (≈ 20.2 µM) | MIC (Salmonella typhimurium [8]): < 2 µg/mL | MIC (Salmonella typhimurium [9]): > 32 µg/mL | MIC (Salmonella typhimurium [10]): 4 µg/mL (≈ 10.1 µM) | MIC (Salmonella typhimurium [11]): 4 µg/mL (≈ 10.1 µM) | MIC (Salmonella typhimurium [12]): 8 µg/mL (≈ 20.2 µM) | MIC (Salmonella typhimurium [13]): 8 µg/mL (≈ 20.2 µM) | MIC (Salmonella typhimurium [14]): 8 µg/mL (≈ 20.2 µM) | MIC (Salmonella typhimurium [15]): 8 µg/mL (≈ 20.2 µM) | MIC (Salmonella typhimurium [16]): 8 µg/mL (≈ 20.2 µM) | MIC (Salmonella typhimurium [17]): 8 µg/mL (≈ 20.2 µM) | MIC (Salmonella typhimurium [18]): > 32 µg/mL | MIC (Salmonella typhimurium [19]): > 32 µg/mL | MIC (Salmonella typhimurium [20]): 8 µg/mL (≈ 20.2 µM) | MIC (Salmonella typhimurium [38]): 8 µg/mL (≈ 20.2 µM) | MIC (Salmonella typhimurium [21]): 16 µg/mL (≈ 40.4 µM) | MIC (Salmonella typhimurium [39]): 8 µg/mL (≈ 20.2 µM) | MIC (Salmonella typhimurium [40]): 8 µg/mL (≈ 20.2 µM) | MIC (Salmonella typhimurium [22]): > 32 µg/mL | MIC (Salmonella typhimurium [23]): 2 µg/mL (≈ 5.04 µM) | MIC (Salmonella typhimurium [24]): < 2 µg/mL | MIC (Salmonella typhimurium [41]): 8 µg/mL (≈ 20.2 µM) | MIC (Salmonella typhimurium [25]): > 32 µg/mL | MIC (Salmonella typhimurium [26]): > 32 µg/mL | MIC (Salmonella typhimurium [27]): 16 µg/mL (≈ 40.4 µM) | MIC (Salmonella typhimurium [28]): < 2 µg/mL | MIC (Salmonella typhimurium [29]): 4 µg/mL (≈ 10.1 µM) | MIC (Salmonella typhimurium [30]): 16 µg/mL (≈ 40.4 µM) | MIC (Salmonella typhimurium [31]): 2 µg/mL (≈ 5.04 µM) | MIC (Salmonella typhimurium [32]): 8 µg/mL (≈ 20.2 µM) | MIC (Salmonella typhimurium [33]): 8 µg/mL (≈ 20.2 µM) | MIC (Salmonella typhimurium [34]): < 2 µg/mL | MIC (Salmonella typhimurium [35]): 8 µg/mL (≈ 20.2 µM) | MIC (Salmonella typhimurium [42]): 8 µg/mL (≈ 20.2 µM) | MIC (Salmonella typhimurium [36]): 8 µg/mL (≈ 20.2 µM)
